VIM-2 inh: VIM-2 metallo-beta-lactamase inhibitors, primary screen, biochemical, epi-absorbance readout, Pseudomonas aeruginosa enzyme. inhibition, % at 5.6 µM. AID 1527, 2009. 0.89% of 290,000 active. purified VIM-2, nitrocefin hydrolysis, epi-absorbance fluorescence;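 active = inhibition above the mean of all tested compounds plus 3 SD, cutoff set per screening run, cut at about 7.5% in these data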;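 also: red hydrolysis product quenches plate fluorescence so inhibitors raise well fluorescence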
Mdm2-MdmX inh: inhibitors of human Mdm2-MdmX association, primary screen, cell-based, luminescence, split luciferase, SaOS-2, uHTS; SaOS-2 split-luciferase Mdm2/MdmX complementation; 3% of 330,000 active; inhibition, % at 8 µM; AID 485346, 2010; Protein Mdm4 (Homo sapiens) + E3 ubiquitin-protein ligase Mdm2 (Homo sapiens), …;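 active = inhibition of at least 50% at 8 µM in the primary screen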
aSyn UTR inh: MLPCN primary screen, SNCA 5' untranslated region. alpha-synuclein 5'UTR reporter, inhibitor activity. inhibition, % (tested at 7.5 µM). 0.82% of 300,000 active; in the data active = inhibition above about 60%;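 also: H4 neuroglioblastoma cells stably carrying SNCA 5'UTR luciferase fusion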
Jurkat NFkB inh: inhibitors of induced NF-kB luciferase reporter, primary screen, TCR NF-kB activation inhibitor project, cell-based, luminescence, uHTS; Jurkat, PMA/ionomycin-induced NF-kB luciferase reporter; inhibition, % at 4 µM; 0.53% of 330,000 active; in the data active = inhibition above about 50%
IMP-1 inh-1: IMP-1 metallo-beta-lactamase inhibitors, primary screen, biochemical, epi-absorbance readout, Pseudomonas aeruginosa enzyme. purified IMP-1, nitrocefin hydrolysis, epi-absorbance fluorescence. inhibition, % at 5.6 µM. 0.45% of 290,000 active;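 active = inhibition above the mean plus 3 SD of all compounds in the same screening run, cut at about 4.5% in these data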
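System: purified IMP-1 / Input: IMP-1 dispensed at 0.2 nM / Medium: 50 mM HEPES pH 7.1, 50 µM ZnSO4, 0.05% Brij 35 / Timing: 15 min enzyme–compound preincubation, then 25 min nitrocefin reaction, 25 °C / Technique: plate fluorescence quenching by hydrolysis product, ex 480/em 530 nm / Repeats: singlicate testing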
697 NFkB inh: inhibitors of PMA/ionomycin-induced NF-kB reporter, 697 cells, primary screen, B-cell NF-kB inhibitor project, cell-based, luminescence, uHTS. inhibition, % at 4 µM. 697 B-cell NF-kB luciferase reporter, 16 h. 0.33% of 330,000 active; in the data active = inhibition above about 35%
IMP-1 inh-2: IMP-1 metallo-beta-lactamase inhibitors, confirmation, selectivity assay for selective VIM-2 inhibitor project, biochemical, epi-absorbance readout, triplicate. purified IMP-1, nitrocefin hydrolysis, epi-absorbance fluorescence. shares compounds with VIM-2 inh. inhibition, % at 5.6 µM. AID 1856, 2009. 1,300 tested, under 10 active; call rule not given here
VIM-2 FRET ctr: VIM-2 inhibitors in FRET format, confirmation, artefact control for selective VIM-2 inhibitor project, biochemical, epi-absorbance artifact exclusion; shares compounds with VIM-2 inh; purified VIM-2, CCF2 FRET substrate hydrolysis; inhibition, % at 5.6 µM; 23% of 1,300 active; AID 1857, 2009;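 active = inhibition above the mean of all tested compounds plus 3 SD, cut at about 19% in these data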
TEM-1 counter: TEM-1 serine beta-lactamase inhibitors, counter-screen for VIM-2 inhibitor project, biochemical, epi-absorbance, HTS. shares compounds with VIM-2 inh. Purified TEM-1, nitrocefin hydrolysis, epi-absorbance fluorescence. inhibition, % at 5.6 µM. 3% of 1,300 active. AID 1866, 2009;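 active = inhibition above that campaign's mean inhibition plus 3 SD, cut at about 0.46% in these data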
Target sequence (P62593 whole entry, looked up): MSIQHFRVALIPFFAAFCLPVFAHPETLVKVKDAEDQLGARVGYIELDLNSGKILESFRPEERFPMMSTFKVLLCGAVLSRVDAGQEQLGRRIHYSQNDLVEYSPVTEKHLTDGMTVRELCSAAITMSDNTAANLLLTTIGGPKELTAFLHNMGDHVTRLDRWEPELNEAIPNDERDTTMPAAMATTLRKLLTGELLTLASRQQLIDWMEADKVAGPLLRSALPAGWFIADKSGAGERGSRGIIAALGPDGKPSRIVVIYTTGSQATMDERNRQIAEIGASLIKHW
VIM-2 confirm 2: VIM-2 metallo-beta-lactamase inhibitors, confirmation, biochemical, epi-absorbance, hits shared with IMP-1 screen; AID 2187, 2009; shares compounds with VIM-2 inh; 96% of 1,300 active; inhibition, % at 5.6 µM; purified VIM-2, nitrocefin hydrolysis;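 active = inhibition of the VIM-2 beta-lactamase enzyme above about 11% from the earlier first-round screen, limit read from the data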
Jurkat NFkB conf: PMA/ionomycin-induced NF-kB reporter inhibitors, Jurkat retest, confirmation, T-cell NF-kB inhibitor project, cell-based, luminescence, single concentration; AID 435020, 2010; inhibition, % at 4 µM; Jurkat NF-kB luciferase, 16 h; shares compounds with Jurkat NFkB inh; 27% of 2,700 active;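 active = inhibition reaching about 45% at 4 µM in either replicate, limit read from the data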
697 NFkB conf: PMA/ionomycin-induced NF-kB reporter inhibitors, 697 retest, confirmation, B-cell NF-kB inhibitor project, cell-based, luminescence, single concentration; shares compounds with 697 NFkB inh; 35% of 2,000 active; inhibition, % at 4 µM; AID 449746, 2010; 697 B-cell NF-kB luciferase, 16 h; in the data active = inhibition mostly above about 28%, no sharp cut-off; inactive = mostly below about 22%
Mdm2-MdmX conf: Mdm2-MdmX complex disruptors, retested hits, confirmation, luminescence, single concentration | Mdm2-MdmX binding, luminescent assay | 55% of 10,000 active | shares compounds with Mdm2-MdmX inh | AID 489028, 2010 | inhibition, % at 8 µM; in the data active = inhibition above about 40%
Full FLuc ctr: full-length luciferase signal inhibition, confirmation, counter-screen for Mdm2/MdmX interaction inhibitor project, cell-based, single concentration, SaOS-2 | shares compounds with Mdm2-MdmX inh | SaOS-2 full-length luciferase counterscreen, luminescence | inhibition, % at 8 µM | 77% of 6,200 active;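 active = mean inhibition at 8 µM reaching about 37%, which flags the compound as non-specific, limit read from the data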;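 also: p53-null SaOS-2 cells with luciferase driven by a doxycycline-inducible promoter; compound on cells about two nights before reading with doxycycline added after day one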
Of the large screens only hits and unclear results are named; the others gave an inactive call (follow-up assays come after a bar, where shown). Compounds with a hit are over-represented: about 4.7% of the library has one in this group of screens.

Cc1cc(-c2csc(Nc3ccccn3)n2)ccc1F	none | Jurkat NFkB conf inactive
CCN(CC)CCNC(=O)c1ccc2c(c1NCCO)C(=O)c1ccccc1C2=O	VIM-2 inh 14, Mdm2-MdmX inh 91, aSyn UTR inh 96, Jurkat NFkB inh 86 | IMP-1 inh-2 inactive | VIM-2 FRET ctr inactive | TEM-1 counter inactive | VIM-2 confirm 2 20 | Jurkat NFkB conf 47 | Mdm2-MdmX conf 84 | Full FLuc ctr inactive
S=C1NC[C@H](c2ccccc2)N1CCCCC1CCCCC1	none (no result: VIM-2 inh, IMP-1 inh-1)
Cn1c2ccccc2c(=O)c2ccc(C#CC3(N)CCCCC3)cc21	VIM-2 inh 28 | IMP-1 inh-2 inactive | VIM-2 FRET ctr inactive | TEM-1 counter inactive | VIM-2 confirm 2 39 | Jurkat NFkB conf inactive
C[C@@H](CO)NC(=O)c1ccc2c3n(nc2c1)-c1ccc(Cl)cc1CO3	none (no result: VIM-2 inh, IMP-1 inh-1)
COc1ccc2nc(C)cc(Nc3ccc(N4CCN(C)CC4)cc3)c2c1	VIM-2 inh 90, Mdm2-MdmX inh 99, Jurkat NFkB inh 74 | IMP-1 inh-2 inactive | VIM-2 FRET ctr inactive | TEM-1 counter inactive | VIM-2 confirm 2 91 | Jurkat NFkB conf inactive | Mdm2-MdmX conf 90 | Full FLuc ctr 36
Cc1ccc(N=Nc2ccc(O)cc2)c(Br)c1	none | 697 NFkB conf inactive
CN1CCN(c2ccc(NC(=O)c3sc4ccccc4c3Cl)cc2)CC1	VIM-2 inh 22 | IMP-1 inh-2 inactive | VIM-2 FRET ctr inactive | TEM-1 counter inactive | VIM-2 confirm 2 51 | Jurkat NFkB conf inactive
COc1ccc(NS(=O)(=O)c2ccc(NS(=O)(=O)c3cccs3)cc2)cc1	none
Brc1ccc(-c2nnc(-c3ccccc3Br)o2)cc1	none | Jurkat NFkB conf inactive | 697 NFkB conf inactive
c1ccc2c(Nc3ccc4c(c3)OCCO4)c3c(nc2c1)CCCC3	VIM-2 inh 15, Mdm2-MdmX inh 70 | IMP-1 inh-2 inactive | VIM-2 FRET ctr inactive | TEM-1 counter inactive | VIM-2 confirm 2 23 | Mdm2-MdmX conf 59 | Full FLuc ctr 85
COc1cc2ncnc(NCc3ccco3)c2cc1OC	none
Cc1nnc2c3ccccc3c(-c3ccccc3)nn12	VIM-2 inh 24, Mdm2-MdmX inh 64, 697 NFkB inh 43 | IMP-1 inh-2 inactive | VIM-2 FRET ctr inactive | TEM-1 counter 1.9 | VIM-2 confirm 2 43 | 697 NFkB conf 32 | Mdm2-MdmX conf inactive
COc1ccc(C(=O)c2coc3ccc(OC(C)=O)cc23)cc1	none | 697 NFkB conf inactive
Cc1ccc(C(=O)c2coc3ccc(O)cc23)cc1	none | 697 NFkB conf inactive
COc1cc(-c2nc3ccc(N4CCN(C)CC4)cc3[nH]2)cc(OC)c1OC	VIM-2 inh 13, Mdm2-MdmX inh 79, 697 NFkB inh 38 | IMP-1 inh-2 inactive | VIM-2 FRET ctr inactive | TEM-1 counter inactive | VIM-2 confirm 2 26 | 697 NFkB conf 31 | Mdm2-MdmX conf 65 | Full FLuc ctr 73
CCN(CC)CCNc1ncnc2c1sc1nc(N3CCOCC3)c3c(c12)CCCC3	VIM-2 inh 15, Mdm2-MdmX inh 71 | IMP-1 inh-2 inactive | VIM-2 FRET ctr inactive | TEM-1 counter inactive | VIM-2 confirm 2 33 | Mdm2-MdmX conf inactive | Full FLuc ctr 65
Cc1ccc(-c2nn3c(C)nnc3c3ccccc23)cc1S(=O)(=O)NC(C)(C)CO	VIM-2 inh 22, Mdm2-MdmX inh 71, 697 NFkB inh 36 | IMP-1 inh-2 inactive | VIM-2 FRET ctr inactive | TEM-1 counter inactive | VIM-2 confirm 2 37 | 697 NFkB conf 61 | Mdm2-MdmX conf 53 | Full FLuc ctr 78
Cc1ccc(-c2nn3c(C)nnc3c3ccccc23)cc1S(=O)(=O)N1CCN(CCO)CC1	VIM-2 inh 61, 697 NFkB inh 37 | IMP-1 inh-2 inactive | VIM-2 FRET ctr inactive | TEM-1 counter inactive | VIM-2 confirm 2 73 | 697 NFkB conf 37
O=C(Nc1nc2cc3c(cc2s1)OCCO3)c1cccs1	none | Jurkat NFkB conf inactive | 697 NFkB conf inactive
COc1cnc(-c2ccccn2)nc1N(C)c1ccccc1	VIM-2 inh 37, Mdm2-MdmX inh 80, aSyn UTR inh 89 | IMP-1 inh-2 inactive | VIM-2 FRET ctr inactive | TEM-1 counter inactive | VIM-2 confirm 2 47 | Mdm2-MdmX conf 77 | Full FLuc ctr 56
COc1ccc(C(=O)Nc2ccc3ccccc3n2)c(OC)c1OC	none | 697 NFkB conf inactive
CCN(CC)CCn1nc2c3c(cccc3c1=O)-c1ccccc1-2	VIM-2 inh 17, Mdm2-MdmX inh 83 | IMP-1 inh-2 inactive | VIM-2 FRET ctr inactive | TEM-1 counter inactive | VIM-2 confirm 2 29 | Mdm2-MdmX conf 83 | Full FLuc ctr inactive
O=C(NCC(c1ccco1)N1CCN(c2ccccc2F)CC1)c1ccco1 (stereo unspecified)	none (no result: VIM-2 inh, IMP-1 inh-1)
Cc1ccc(-c2nc3cc(NC(=O)C(C)C)ccc3o2)cc1	none | Jurkat NFkB conf inactive | 697 NFkB conf inactive

Compound activity as filed in PubChem BioAssay.
